Square brackets hold non-standard residues; d marks the D form. Peptide text beside a SMILES is read from it. ξ: configuration not given here. Dmt = Cc1cc(O)cc(C)c1C[C@H](N)C(=O)O; Tic = O=C(O)[C@@H]1Cc2ccccc2CN1; ξTic = O=C(O)C1Cc2ccccc2CN1
Assays:
Rattus norvegicus = species: Rattus norvegicus; assay: Ratio of binding affinities for rat Opioid receptors mu 1 and delta 1
[1] = Binding affinity for rat Opioid receptor delta 1
How it was run: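 Rat brain synaptosomes (P2), preincubated to remove endogenous opioids and stored at -80 °C in buffered 20% glycerol. […] Filters were PEI-soaked GF/C, washed thrice in ice-cold buffered BSA. Five to eight doses, duplicates, independent preparations; Ki by Cheng-Prusoff, mean ± SE.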

[2] = target: T1, Delta-type opioid receptor (Mus musculus, UniProt P32300); assay: Antagonist activity against deltorphin in mouse vas deferens assay; type: functional, tissue-based; settings: read-out: pA2 (converted)
How it was run: (§1)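 Mouse vas deferens, field-stimulated with supramaximal-voltage bipolar rectangular pulses. Antagonism was scored as a rightward shift of the deltorphin C log(concentration)-response curve and reported as pA2, the negative log molar antagonist concentration that doubles the agonist concentration needed for the original submaximal response.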

Mu-type opioid receptor [3] = target: T2, Mu-type opioid receptor (Cavia porcellus, UniProt P97266); assay: Inhibition of Opioid receptor mu 1 in guinea pig ileum assay; type: functional, tissue-based
How it was run: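 Male guinea pig ileum myenteric plexus-longitudinal muscle, field-stimulated with supramaximal-voltage bipolar rectangular pulses. Inhibition of the electrically evoked twitch was measured, with dermorphin as reference agonist. IC50 was taken from concentration-response curves, mean ± SE of at least five to six fresh tissues.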

[4] = Binding affinity for rat Opioid receptor mu 1
[5] = target: T1, Delta-type opioid receptor; assay: Inhibition of Delta opioid receptor in mouse vas deferens assay; type: functional
How it was run: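 Mouse vas deferens, field-stimulated with supramaximal-voltage bipolar rectangular pulses. Inhibition of the electrically evoked twitch was measured, with deltorphin C as reference agonist. IC50 was taken from concentration-response curves, mean ± SE of at least five to six fresh tissues.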

Mu-type opioid receptor [6] = target: T2, Mu-type opioid receptor; assay: Antagonist activity against dermorphin in guinea pig ileum assay; type: functional, tissue-based; settings: read-out: pA2 (converted)
How it was run: as §1, with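 “Male guinea pig ileum myenteric plexus-longitudinal muscle,” for “Mouse vas deferens,”, “dermorphin” for “deltorphin C”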

T1 sequence (P32300 whole entry): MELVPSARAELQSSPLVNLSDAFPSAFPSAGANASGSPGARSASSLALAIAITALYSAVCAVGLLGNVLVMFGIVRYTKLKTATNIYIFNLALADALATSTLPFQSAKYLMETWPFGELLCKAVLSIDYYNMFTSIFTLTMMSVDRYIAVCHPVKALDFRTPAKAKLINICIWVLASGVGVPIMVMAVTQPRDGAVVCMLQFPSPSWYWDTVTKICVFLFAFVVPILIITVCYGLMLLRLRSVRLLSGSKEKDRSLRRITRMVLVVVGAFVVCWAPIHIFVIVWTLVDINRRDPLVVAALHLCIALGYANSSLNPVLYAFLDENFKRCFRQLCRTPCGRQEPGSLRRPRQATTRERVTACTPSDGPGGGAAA
T2 sequence (P97266 whole entry): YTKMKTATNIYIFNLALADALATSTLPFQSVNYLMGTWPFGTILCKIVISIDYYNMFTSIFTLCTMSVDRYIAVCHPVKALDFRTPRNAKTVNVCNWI

SMILES	Ratio (Rattus norvegicus)	Ki [1] [nM]	Kb [2] [nM]	IC50 (Mu-type opioid receptor [3]) [nM]	Ki [4] [nM]	IC50 [5] [nM]	Kb (Mu-type opioid receptor [6]) [nM]
Cc1cc(O)cc(C)c1C[C@H](N)C(=O)N1Cc2ccccc2C[C@H]1C(=O)NCC(N)=O (H-[Dmt]-[Tic]-Gly-NH2)	559	0.25	22.4	> 10000	140		
Cc1cc(O)cc(C)c1C[C@H](N)C(=O)N1Cc2ccccc2C[C@H]1C(=O)NC(CO)C(=O)O (single isomer, unassigned)	10.5	0.27	1.32	> 10000	2830		
Cc1cc(O)cc(C)c1C[C@H](N)C(=O)N1Cc2ccccc2C[C@H]1C(=O)N[C@@H](CC(=O)O)C(N)=O	8.88	0.29	7.59	> 10000	2560		
CC(=O)NCCCC[C@@H](NC(=O)[C@@H]1Cc2ccccc2CN1C(=O)[C@@H](N)Cc1c(C)cc(O)cc1C)C(=O)O	1.05	0.08	0.513	1500	86.8		
Cc1cc(O)cc(C)c1C[C@H](N)C(=O)N1Cc2ccccc2C[C@H]1C(=O)N[C@@H](CCC(N)=O)C(=O)O	1.43	0.32	1.05	> 10000	465		
Cc1cc(O)cc(C)c1C[C@H](N)C(=O)N1Cc2ccccc2C[C@H]1C(=O)N[C@@H](CCC(=O)O)C(N)=O	22.6	0.06	< 0.1		1360	2500	
Cc1cc(O)cc(C)c1C[C@H](N)C(=O)N1Cc2ccccc2C[C@H]1C(=O)N[C@H](CC(=O)O)C(N)=O	834	0.44	7.24	> 10000	367		
CC(=O)NCCCC[C@H](NC(=O)[C@@H]1Cc2ccccc2CN1C(=O)[C@@H](N)Cc1c(C)cc(O)cc1C)C(=O)O	22.4	0.04	0.0851	> 10000	1050		
Cc1cc(O)cc(C)c1C[C@H](N)C(=O)N1Cc2ccccc2C[C@H]1C(=O)N[C@H](CCC(=O)O)C(N)=O	17.4	0.05	2.29		920		< 7940
Cc1cc(O)cc(C)c1C[C@H](N)C(=O)N1Cc2ccccc2C[C@H]1C(=O)N[C@H](C)C(=O)O	20.4						
Cc1cc(O)cc(C)c1C[C@H](N)C(=O)N1Cc2ccccc2C[C@H]1C(=O)NC(Cc1c[nH]cn1)C(=O)O (single isomer, unassigned)	1.4	0.12	1.91	> 10000	174		
Cc1cc(O)cc(C)c1C[C@H](N)C(=O)N1Cc2ccccc2C[C@H]1C(=O)NC(CO)C(N)=O (single isomer, unassigned)	1.12	0.13	8.51	> 10000	140		
Cc1cc(O)cc(C)c1C[C@H](N)C(=O)N1Cc2ccccc2C[C@H]1C(=O)NC(CCCCN)C(N)=O (single isomer, unassigned)	24	0.71	13.5	7870	17		
Cc1cc(O)cc(C)c1C[C@H](N)C(=O)N1Cc2ccccc2C[C@H]1C(=O)NC(C)C(N)=O (stereo in doubt)	158	0.3	25.1	> 10000	47.5		
Cc1cc(O)cc(C)c1C[C@H](N)C(=O)N1Cc2ccccc2C[C@H]1C(=O)NC(CCCN=C(N)N)C(N)=O (single isomer, unassigned)	21	0.73	126	6600	15.1		
Cc1cc(O)cc(C)c1C[C@H](N)C(=O)N1Cc2ccccc2CC1C(=O)N[C@@H](Cc1c[nH]c2ccccc12)C(=O)O (some centres undefined) (H-[Dmt]-[ξTic]-Trp-OH)	462						
Cc1cc(O)cc(C)c1C[C@H](N)C(=O)N1Cc2ccccc2C[C@H]1C(=O)N[C@@H](CC(N)=O)C(=O)O	73	1.1	5.89	> 10000	80.3		
Cc1cc(O)cc(C)c1C[C@H](N)C(=O)N1Cc2ccccc2C[C@H]1C(=O)N[C@@H](C)C(=O)O		0.29		> 10000	5820		
Cc1cc(O)cc(C)c1C[C@H](N)C(=O)N1Cc2ccccc2C[C@H]1C(=O)N[C@H](CC(N)=O)C(=O)O	5.4	0.74	5.89	> 10000	4000		
Cc1cc(O)cc(C)c1C[C@H](N)C(=O)N1Cc2ccccc2C[C@H]1C(=O)N[C@H](CCC(N)=O)C(=O)O	1.25	0.45	1.23	> 10000	562		
Cc1cc(O)cc(C)c1C[C@H](N)C(=O)N1Cc2ccccc2C[C@H]1C(=O)N[C@@H](Cc1c[nH]c2ccccc12)C(=O)O (H-[Dmt]-[Tic]-Trp-OH)		0.03	0.269	1500	15.7		

Reference: ChEMBL document CHEMBL1138666, “Direct influence of C-terminally substituted amino acids in the Dmt-Tic pharmacophore on delta-opioid receptor selectivity and antagonism” (J Med Chem, 2004)
